Key:
[1] = molecular target: T1, Sterol O-acyltransferase 1 (Rattus norvegicus) (UniProt O70536); assay: In vitro inhibitory activity against acyl coenzyme A:cholesterol acyltransferase (ACAT); parameters: concentration or dose not given beside the values; conditions: concentration not given here
T1 sequence (whole entry): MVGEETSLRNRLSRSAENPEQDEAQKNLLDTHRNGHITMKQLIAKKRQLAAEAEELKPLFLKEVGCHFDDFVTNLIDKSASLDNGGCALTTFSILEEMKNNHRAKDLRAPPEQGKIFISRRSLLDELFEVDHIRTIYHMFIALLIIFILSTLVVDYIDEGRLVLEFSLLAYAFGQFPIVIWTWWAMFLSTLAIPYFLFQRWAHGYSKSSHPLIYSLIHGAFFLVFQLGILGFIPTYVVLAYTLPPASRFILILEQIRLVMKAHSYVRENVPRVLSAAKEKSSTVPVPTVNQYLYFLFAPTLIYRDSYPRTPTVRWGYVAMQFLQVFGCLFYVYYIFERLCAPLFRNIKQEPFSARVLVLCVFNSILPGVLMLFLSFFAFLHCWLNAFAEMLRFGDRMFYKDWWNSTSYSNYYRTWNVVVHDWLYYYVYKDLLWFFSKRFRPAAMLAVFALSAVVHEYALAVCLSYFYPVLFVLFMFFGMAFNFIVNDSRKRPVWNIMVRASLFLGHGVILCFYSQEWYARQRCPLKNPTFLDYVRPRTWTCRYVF
Method in brief: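 ACAT enzyme from rat adrenal homogenate in 0.2 M KH2PO4 buffer pH 7.4, 1000g 15 min 5 °C supernatant (microsomal fraction). Supernatant + BSA (50 mg/mL) + compound at final 5.2 μg/mL + buffer preincubated 10 min 37 °C; [14C]oleoyl-CoA (0.4 μCi) added, 30 min 37 °C. Lipids extracted, TLC; cholesteryl ester zone counted. Mean % inhibition vs no-compound control; Student's t test.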

Rattus norvegicus [2] = assay: In vivo triglyceride lowering activity, dosed at 0.03 % of the diet; type: functional
Method in brief: (§1)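 Male CFE or CD-1 Sprague-Dawley rats, 140-150 g; 8 per control group, 4 per test group. Compound mixed into ground chow (w/w) via MeOH-CHCl3 (1:3) solution, solvent evaporated; controls got solvent-treated chow. Fed ad libitum 5 days, food intake monitored, killed fed and bled. Serum sterols and triglycerides by adapted autoanalyzer methods; mean percent of control, Student's t test.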

Rattus norvegicus [3] = assay: In vivo Sterol lowering activity at dose as 0.03 % of the diet.; type: functional; method in brief: as §1
Rattus norvegicus [4] = assay: In vivo Sterol lowering activity at dose as 0.10 % of the diet.; type: functional; method in brief: as §1
Rattus norvegicus [5] = assay: In vivo triglyceride lowering activity, dosed at 0.01 % of the diet.; type: functional; method in brief: as §1
Rattus norvegicus [6] = assay: In vivo triglyceride lowering activity dosed at 0.10 % of the diet; type: functional; method in brief: as §1
Rattus norvegicus [7] = assay: In vivo Sterol lowering activity at dose as 0.01 % of the diet..; type: functional; method in brief: as §1
Rattus norvegicus [8] = assay: In vivo Sterol lowering activity at dose as 0.025 % of the diet.; type: functional; method in brief: as §1
Rattus norvegicus [9] = assay: In vivo Sterol lowering activity at dose as 0.05 % of the diet.; type: functional; method in brief: as §1
Rattus norvegicus [10] = assay: In vivo Triglyceride lowering activity at dose as 0.05 % of the diet.; type: functional; method in brief: as §1
Rattus norvegicus [11] = assay: In vivo triglyceride lowering activity, dosed at 0.10 % of the diet.; type: functional; method in brief: as §1
Rattus norvegicus [12] = assay: In vivo Triglyceride lowering activity at dose as 0.025 % of the diet.; type: functional; method in brief: as §1

SMILES	inhibition [1] [%]	serum triglycerides, percent of control (Rattus norvegicus [2]) [%]	serum sterol level, percent of control (Rattus norvegicus [3]) [%]	serum sterol, percent of control (Rattus norvegicus [4]) [%]	Diet (Rattus norvegicus [5]) [%]	serum triglycerides, percent of control (Rattus norvegicus [6]) [%]	Diet (Rattus norvegicus [7]) [%]	Diet (Rattus norvegicus [8]) [%]	Diet (Rattus norvegicus [9]) [%]	Diet (Rattus norvegicus [10]) [%]	Diet (Rattus norvegicus [11]) [%]	Diet (Rattus norvegicus [12]) [%]
CCOC(=O)c1ccc(NCCCc2ccc(N)cc2)cc1	28	70	97	100	113	79	93					
COc1ccccc1CCCNc1ccc(C(=O)O)cc1	0			110				102	100	87	72	100

Reference: ChEMBL document CHEMBL1122501, “Potential antiatherosclerotic agents. 2. (Aralkylamino)- and (alkylamino) benzoic acid analogues of cetaben” (1983)
